Assay results from ChEMBL document CHEMBL1144659, “Structure-activity study of 2,3-benzodiazepin-4-ones noncompetitive AMPAR antagonists: identification of the 1-(4-amino-3-methylphenyl)-3,5-dihydro-7,8-ethylenedioxy-4H-2,3-benzodiazepin-4-one as neuroprotective agent” (Bioorg Med Chem, 2008).

Tests used:
Neuron = assay: Inhibition of kainate-induced C57BL/6N mouse hippocampal neurons excitotoxicity after 48 hrs by MTT assay; assay type: functional, tissue-based; conditions: Hippocampus
Summary of the method: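 E13 C57BL/6N mouse hippocampal cultures were given 30 µM kainate with the test compound at graded concentrations, in medium without glutamate. Exposure was 48 h at 37 °C. Viability was measured by MTT conversion (absorbance 570 nm), relative to untreated cells. IC50 values are representative of three independent experiments.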

[1] = Displacement of [3H]CP-526427 from AMPA receptor in Sprague-Dawley rat fore brain by radioligand binding assay
Summary of the method: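 Adult male Sprague-Dawley forebrain membranes at 0.5 mg protein/mL in 50 mM Tris·HCl pH 7.4. Compounds at various concentrations with 3 nM [3H]CP-526,427, 20 min at 30 °C. Filtration onto glass fiber filters, scintillation counting. Nonspecific binding taken with 10 µM unlabeled CP-526,427 or CP-465,022. Positive control was CP-465,022.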

[2] = Antagonist activity at AMPA receptor in rat […] granule cells assessed as inhibition of kainate-induced calcium uptake after 30 mins; assay type: functional, cell-based; conditions: 0.5 h
Summary of the method: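 Primary rat cerebellar granule neurons, preincubated 30 min with compounds in BSS (pH 7.3), then exposed at room temperature to 100 µM kainate in BSS with 10 µM glycine, 0.5 mM dithiothreitol and 45Ca2+ for 10 min. Washed with ice-cold BSS containing 5 mM EGTA, lysed in 0.6% Triton X-100, radioactivity counted. IC50 representative of three experiments.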

[3] = Excitotoxicity against C57BL/6N mouse hippocampal neurons after 48 hrs by MTT assay; assay type: tissue-based; conditions: Neuron, Hippocampus
Summary of the method: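 Primary hippocampal cultures from E13 C57BL/6N mouse embryos were grown on poly-L-lysine in Neurobasal/B27/BDNF medium. At 7 DIV they were exposed to kainate (5–500 µM) for 48 h at 37 °C, 5% CO2. Viability was read by MTT (4 h, absorbance 570 nm) as % of untreated cells. Five–six experiments, each in duplicate.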

Structure (SMILES) | Activity (Neuron) | IC50 [1] [µM] | IC50 [2] [µM] | IC50 (Neuron) [µM] | EC50 [3] [µM]
CNC(=O)N1N=C(c2ccc(N)cc2)c2cc3c(cc2C[C@H]1C)OCO3 | Dose-dependent effect |  |  |  | 
CC1C(=O)NN=C(c2ccc(N)cc2)c2cc3c(cc21)OCCO3 (stereo not drawn) |  | 6.96 |  |  | 
COc1cc(C2=NNC(=O)Cc3cc4c(cc32)OCO4)ccc1N |  | > 100 | 31 |  | 
CNC(=O)N1N=C(c2ccc(N)cc2)c2cc3c(cc2C(C)C1=O)OCO3 (stereo not drawn) |  | 4.01 | 15.8 |  | 
CNC(=O)N1N=C(c2ccc(N)cc2)c2cc3c(cc2CC1=O)OCCO3 |  | 7.78 | 5.4 |  | 
Cc1cc(C2=NNC(=O)Cc3cc4c(cc32)OCCO4)cc(C)c1N |  | > 100 | > 100 |  | 
Nc1ccc(C2=NNC(=O)Cc3cc4c(cc32)OCCO4)cc1Cl |  | 2.05 | 2 |  | 
CNC(=O)N1N=C(c2ccc(N)cc2)c2cc3c(cc2CC1=O)OCO3 |  | 12 | 11 |  | 
Nc1ccc(C2=NNC(=O)Cc3cc4c(cc32)OCCO4)cc1 |  | 9 | 2.9 |  | 
Nc1ccc(C2=NNC(=O)C(Cc3ccccc3)c3cc4c(cc32)OCO4)cc1 (stereo not drawn) |  | > 100 |  |  | 
CC1=NN=C(c2ccc(N)cc2)c2cc3c(cc2C1)OCO3 [GYKI-52466] |  | 12.6 | 22 | 10.8 | 
CC(=O)N1N=C(c2ccc(N)cc2)c2cc3c(cc2C[C@H]1C)OCO3 | Dose-dependent effect |  |  |  | 
Cc1cc(C2=NNC(=O)C(C)c3cc4c(cc32)OCCO4)ccc1N (stereo not drawn) |  | 4.5 | 1.23 |  | 
Cc1cc(C2=NNC(=O)Cc3cc4c(cc32)OCCO4)ccc1N |  | 1.84 | 6.4 | 1.6 | 
C=C(C)[C@H]1CN[C@H](C(=O)O)[C@H]1CC(=O)O [KAINIC ACID] |  |  |  |  | 17.3
Cc1cc(C2=NNC(=O)C(C)c3cc4c(cc32)OCO4)ccc1N (stereo not drawn) |  | 9.62 | 18.8 |  | 
CC1C(=O)NN=C(c2ccc(N)c(Cl)c2)c2cc3c(cc21)OCCO3 (stereo not drawn) |  | 21.6 | 18 |  | 
Cc1cc(C2=NNC(=O)Cc3cc4c(cc32)OCO4)cc(C)c1N |  | > 100 | > 100 |  | 
CCC1C(=O)NN=C(c2ccc(N)cc2)c2cc3c(cc21)OCO3 (stereo not drawn) |  | 8.37 | 17.1 |  | 
Cc1cc(C2=NNC(=O)Cc3cc4c(cc32)OCO4)ccc1N |  | 6.3 | 2.5 |  | 
CC1C(=O)NN=C(c2ccc(N)c(Cl)c2)c2cc3c(cc21)OCO3 (stereo not drawn) |  | 11.4 | 7 |  | 
CC1C(=O)NN=C(c2ccc(N)cc2)c2cc3c(cc21)OCO3 (stereo not drawn) |  | 12.9 | 12 |  | 
Nc1ccc(C2=NNC(=O)Cc3cc4c(cc32)OCO4)cc1 |  | 32 | 12 |  | 
COc1cc(C2=NNC(=O)Cc3cc4c(cc32)OCCO4)ccc1N |  | 81.1 | 12 |  | 
NS(=O)(=O)c1cccc2c1c([N+](=O)[O-])cc1nc(O)c(O)nc12 [NBQX] |  |  |  | 11.9 | 
CCC1C(=O)NN=C(c2ccc(N)c(C)c2)c2cc3c(cc21)OCO3 (stereo not drawn) |  | 15.6 | 4.34 |  | 
